Fold change (FC) and inhibition data for 3 compounds are collected here from ChEMBL document CHEMBL5653631, “A Potent and Selective ULK1 Inhibitor Suppresses Autophagy and Sensitizes Cancer Cells to Nutrient Stress” (iScience, 2018).

A word on the inhibition: it is the change of the read-out against control, counted positive when it falls.

For assay [1], the target named is Ribosomal protein S6 kinase alpha-4 (Homo sapiens) (UniProt O75676). The assay can be described thus: Inhibition of human recombinant MSK2 at 40 nM related to control ULK1.
In assay [2] the target is T1, Protein kinase C epsilon type (Homo sapiens) (UniProt Q02156).
T1 sequence (whole entry): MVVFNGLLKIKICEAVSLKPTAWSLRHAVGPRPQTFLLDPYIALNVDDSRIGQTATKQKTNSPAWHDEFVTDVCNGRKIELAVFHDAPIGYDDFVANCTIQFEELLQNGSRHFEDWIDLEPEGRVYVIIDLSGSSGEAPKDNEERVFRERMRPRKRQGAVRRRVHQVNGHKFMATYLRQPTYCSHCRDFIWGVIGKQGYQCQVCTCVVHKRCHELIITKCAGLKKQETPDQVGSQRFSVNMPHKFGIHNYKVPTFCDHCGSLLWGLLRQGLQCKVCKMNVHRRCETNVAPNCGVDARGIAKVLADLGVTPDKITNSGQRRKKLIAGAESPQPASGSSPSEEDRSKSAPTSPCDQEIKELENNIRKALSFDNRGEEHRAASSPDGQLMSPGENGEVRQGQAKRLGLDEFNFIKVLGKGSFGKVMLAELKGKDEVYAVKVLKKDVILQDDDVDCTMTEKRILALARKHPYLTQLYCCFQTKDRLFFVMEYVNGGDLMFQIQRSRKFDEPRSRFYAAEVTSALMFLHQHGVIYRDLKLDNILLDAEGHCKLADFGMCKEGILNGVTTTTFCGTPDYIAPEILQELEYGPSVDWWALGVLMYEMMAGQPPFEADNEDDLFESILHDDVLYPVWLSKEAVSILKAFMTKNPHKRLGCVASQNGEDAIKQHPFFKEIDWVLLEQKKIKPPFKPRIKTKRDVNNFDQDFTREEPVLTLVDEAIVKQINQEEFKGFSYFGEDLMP
The assay can be described thus: Inhibition of human recombinant PKCe at 500 nM in presence of ATP by radiometric assay relative to control.

For assay [3], the target named is Serine/threonine-protein kinase SIK2 (Homo sapiens) (UniProt Q9H0K1). The assay can be described thus: Inhibition of human recombinant QIK at 500 nM related to control ULK1.
Assay [4] deals with T2, Cytoplasmic tyrosine-protein kinase BMX (Homo sapiens) (UniProt P51813).
T2 sequence (whole entry): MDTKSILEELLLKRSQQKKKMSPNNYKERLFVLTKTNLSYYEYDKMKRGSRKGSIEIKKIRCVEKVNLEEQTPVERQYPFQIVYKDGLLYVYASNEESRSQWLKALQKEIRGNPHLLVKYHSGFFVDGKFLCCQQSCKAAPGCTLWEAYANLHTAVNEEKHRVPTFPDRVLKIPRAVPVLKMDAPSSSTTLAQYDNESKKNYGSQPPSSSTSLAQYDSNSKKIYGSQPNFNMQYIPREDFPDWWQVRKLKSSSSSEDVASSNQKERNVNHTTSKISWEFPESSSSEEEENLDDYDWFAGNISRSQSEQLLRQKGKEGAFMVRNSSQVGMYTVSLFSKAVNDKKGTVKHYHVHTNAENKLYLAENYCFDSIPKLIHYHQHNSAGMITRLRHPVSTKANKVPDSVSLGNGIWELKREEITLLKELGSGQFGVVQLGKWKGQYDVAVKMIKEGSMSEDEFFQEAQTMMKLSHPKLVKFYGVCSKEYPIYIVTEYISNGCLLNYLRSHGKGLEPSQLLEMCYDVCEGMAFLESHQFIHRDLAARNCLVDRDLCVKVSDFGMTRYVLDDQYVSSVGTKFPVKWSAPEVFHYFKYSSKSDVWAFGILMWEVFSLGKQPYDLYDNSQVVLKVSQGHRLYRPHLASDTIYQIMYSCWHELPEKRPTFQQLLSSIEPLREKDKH
The assay can be described thus: Inhibition of human recombinant BMX at 15 nM in presence of ATP by radiometric assay relative to control. Summed up: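 Part of a radiometric in vitro activity panel of 327 recombinant human kinases. Each kinase was tested in duplicate at one inhibitor concentration. Activity remaining was expressed as a percentage of the vehicle control, and percent inhibition was taken as 100 minus that value.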

For assay [5], the target named is Serine/threonine-protein kinase PAK 5 (Homo sapiens) (UniProt Q9P286). The assay can be described thus: Inhibition of human recombinant PAK5 at 15 nM in presence of ATP by radiometric assay relative to control.
Assay [6] has as its target Protein kinase C alpha type (Homo sapiens) (UniProt P17252). The assay can be described thus: Inhibition of human recombinant PKCa at 15 nM in presence of ATP by radiometric assay relative to control.
Assay [7] deals with Death-associated protein kinase 1 (Homo sapiens) (UniProt P53355). The assay can be described thus: Inhibition of human recombinant DAPK1 at 15 nM related to control ULK1.
In assay [8] the target is T3, Tyrosine-protein kinase JAK3 (Homo sapiens) (UniProt P52333).
T3 sequence (whole entry): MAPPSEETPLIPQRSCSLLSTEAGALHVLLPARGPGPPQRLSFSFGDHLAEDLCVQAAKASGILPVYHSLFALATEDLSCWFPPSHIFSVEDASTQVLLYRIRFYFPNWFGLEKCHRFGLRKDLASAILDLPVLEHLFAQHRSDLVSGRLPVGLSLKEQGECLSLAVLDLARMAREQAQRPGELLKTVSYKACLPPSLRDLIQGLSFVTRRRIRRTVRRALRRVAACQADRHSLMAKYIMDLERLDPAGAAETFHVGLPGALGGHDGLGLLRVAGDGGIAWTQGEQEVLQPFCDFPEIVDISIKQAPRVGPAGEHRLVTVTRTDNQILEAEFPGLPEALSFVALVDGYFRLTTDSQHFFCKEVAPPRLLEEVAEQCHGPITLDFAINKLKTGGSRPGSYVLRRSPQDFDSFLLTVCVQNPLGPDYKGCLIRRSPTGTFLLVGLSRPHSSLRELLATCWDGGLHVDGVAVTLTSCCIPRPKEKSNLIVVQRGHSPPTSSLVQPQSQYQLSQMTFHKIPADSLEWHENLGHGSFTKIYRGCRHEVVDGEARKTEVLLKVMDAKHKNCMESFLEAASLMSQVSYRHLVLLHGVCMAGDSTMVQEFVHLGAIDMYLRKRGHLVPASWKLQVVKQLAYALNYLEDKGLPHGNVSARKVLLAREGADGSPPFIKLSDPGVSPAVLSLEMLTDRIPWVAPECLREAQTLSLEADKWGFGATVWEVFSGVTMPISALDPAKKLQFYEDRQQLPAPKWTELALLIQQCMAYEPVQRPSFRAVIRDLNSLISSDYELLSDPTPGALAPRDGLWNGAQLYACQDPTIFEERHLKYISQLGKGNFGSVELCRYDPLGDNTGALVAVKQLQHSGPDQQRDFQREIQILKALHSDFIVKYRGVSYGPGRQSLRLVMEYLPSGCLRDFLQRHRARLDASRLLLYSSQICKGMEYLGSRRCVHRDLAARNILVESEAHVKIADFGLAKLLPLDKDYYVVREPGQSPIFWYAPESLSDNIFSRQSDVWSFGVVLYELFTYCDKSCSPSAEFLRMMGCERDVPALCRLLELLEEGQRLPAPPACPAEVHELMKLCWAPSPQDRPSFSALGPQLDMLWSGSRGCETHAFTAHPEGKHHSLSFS
The assay can be described thus: Inhibition of human recombinant JAK3 at 15 nM related to control ULK1.

Sequence of Serine/threonine-protein kinase PAK 5 (Homo sapiens) (Q9P286 whole entry, looked up): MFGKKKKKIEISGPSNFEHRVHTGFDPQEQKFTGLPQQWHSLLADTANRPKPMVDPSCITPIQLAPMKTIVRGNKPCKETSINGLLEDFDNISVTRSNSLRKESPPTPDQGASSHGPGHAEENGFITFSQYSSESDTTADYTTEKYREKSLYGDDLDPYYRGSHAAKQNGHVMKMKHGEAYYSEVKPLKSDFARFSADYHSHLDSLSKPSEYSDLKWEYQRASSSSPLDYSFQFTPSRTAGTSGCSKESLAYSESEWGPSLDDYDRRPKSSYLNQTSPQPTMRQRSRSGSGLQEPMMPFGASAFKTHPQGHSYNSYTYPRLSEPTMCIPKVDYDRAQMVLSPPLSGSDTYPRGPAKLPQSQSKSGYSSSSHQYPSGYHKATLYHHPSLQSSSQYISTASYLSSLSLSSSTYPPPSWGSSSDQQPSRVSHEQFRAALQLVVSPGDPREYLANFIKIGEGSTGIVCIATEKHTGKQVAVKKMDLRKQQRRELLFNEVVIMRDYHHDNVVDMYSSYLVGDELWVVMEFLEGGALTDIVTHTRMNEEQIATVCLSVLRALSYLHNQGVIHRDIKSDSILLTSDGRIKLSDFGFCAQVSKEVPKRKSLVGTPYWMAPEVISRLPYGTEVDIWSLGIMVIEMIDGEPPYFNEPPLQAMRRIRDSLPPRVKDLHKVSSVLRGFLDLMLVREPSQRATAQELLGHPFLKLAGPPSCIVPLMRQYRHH
Sequence of Serine/threonine-protein kinase SIK2 (Homo sapiens) (Q9H0K1 whole entry, looked up): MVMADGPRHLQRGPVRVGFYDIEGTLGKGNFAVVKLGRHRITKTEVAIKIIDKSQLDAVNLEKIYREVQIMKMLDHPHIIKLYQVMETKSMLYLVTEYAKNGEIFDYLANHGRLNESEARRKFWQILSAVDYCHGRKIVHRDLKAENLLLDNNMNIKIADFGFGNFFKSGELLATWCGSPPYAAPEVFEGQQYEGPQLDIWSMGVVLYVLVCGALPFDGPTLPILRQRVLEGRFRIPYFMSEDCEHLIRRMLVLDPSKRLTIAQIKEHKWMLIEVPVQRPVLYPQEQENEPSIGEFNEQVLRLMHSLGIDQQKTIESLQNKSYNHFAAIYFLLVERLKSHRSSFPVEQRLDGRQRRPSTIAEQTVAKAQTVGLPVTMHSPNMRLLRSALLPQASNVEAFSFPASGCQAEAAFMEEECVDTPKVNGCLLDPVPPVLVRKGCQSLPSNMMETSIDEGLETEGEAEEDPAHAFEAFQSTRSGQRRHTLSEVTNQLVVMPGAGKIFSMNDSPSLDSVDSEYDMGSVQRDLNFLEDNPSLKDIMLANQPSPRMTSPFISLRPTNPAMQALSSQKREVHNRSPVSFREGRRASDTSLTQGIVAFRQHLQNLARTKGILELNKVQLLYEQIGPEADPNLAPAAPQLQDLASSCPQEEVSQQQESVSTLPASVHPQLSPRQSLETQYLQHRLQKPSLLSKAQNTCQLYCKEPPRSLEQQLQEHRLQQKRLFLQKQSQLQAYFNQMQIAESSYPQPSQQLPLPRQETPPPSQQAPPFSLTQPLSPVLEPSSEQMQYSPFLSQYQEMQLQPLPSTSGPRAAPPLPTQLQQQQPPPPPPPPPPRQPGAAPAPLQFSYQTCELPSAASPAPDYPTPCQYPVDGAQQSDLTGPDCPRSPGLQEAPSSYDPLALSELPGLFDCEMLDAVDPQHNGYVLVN
Sequence of Death-associated protein kinase 1 (Homo sapiens) (P53355 whole entry, looked up): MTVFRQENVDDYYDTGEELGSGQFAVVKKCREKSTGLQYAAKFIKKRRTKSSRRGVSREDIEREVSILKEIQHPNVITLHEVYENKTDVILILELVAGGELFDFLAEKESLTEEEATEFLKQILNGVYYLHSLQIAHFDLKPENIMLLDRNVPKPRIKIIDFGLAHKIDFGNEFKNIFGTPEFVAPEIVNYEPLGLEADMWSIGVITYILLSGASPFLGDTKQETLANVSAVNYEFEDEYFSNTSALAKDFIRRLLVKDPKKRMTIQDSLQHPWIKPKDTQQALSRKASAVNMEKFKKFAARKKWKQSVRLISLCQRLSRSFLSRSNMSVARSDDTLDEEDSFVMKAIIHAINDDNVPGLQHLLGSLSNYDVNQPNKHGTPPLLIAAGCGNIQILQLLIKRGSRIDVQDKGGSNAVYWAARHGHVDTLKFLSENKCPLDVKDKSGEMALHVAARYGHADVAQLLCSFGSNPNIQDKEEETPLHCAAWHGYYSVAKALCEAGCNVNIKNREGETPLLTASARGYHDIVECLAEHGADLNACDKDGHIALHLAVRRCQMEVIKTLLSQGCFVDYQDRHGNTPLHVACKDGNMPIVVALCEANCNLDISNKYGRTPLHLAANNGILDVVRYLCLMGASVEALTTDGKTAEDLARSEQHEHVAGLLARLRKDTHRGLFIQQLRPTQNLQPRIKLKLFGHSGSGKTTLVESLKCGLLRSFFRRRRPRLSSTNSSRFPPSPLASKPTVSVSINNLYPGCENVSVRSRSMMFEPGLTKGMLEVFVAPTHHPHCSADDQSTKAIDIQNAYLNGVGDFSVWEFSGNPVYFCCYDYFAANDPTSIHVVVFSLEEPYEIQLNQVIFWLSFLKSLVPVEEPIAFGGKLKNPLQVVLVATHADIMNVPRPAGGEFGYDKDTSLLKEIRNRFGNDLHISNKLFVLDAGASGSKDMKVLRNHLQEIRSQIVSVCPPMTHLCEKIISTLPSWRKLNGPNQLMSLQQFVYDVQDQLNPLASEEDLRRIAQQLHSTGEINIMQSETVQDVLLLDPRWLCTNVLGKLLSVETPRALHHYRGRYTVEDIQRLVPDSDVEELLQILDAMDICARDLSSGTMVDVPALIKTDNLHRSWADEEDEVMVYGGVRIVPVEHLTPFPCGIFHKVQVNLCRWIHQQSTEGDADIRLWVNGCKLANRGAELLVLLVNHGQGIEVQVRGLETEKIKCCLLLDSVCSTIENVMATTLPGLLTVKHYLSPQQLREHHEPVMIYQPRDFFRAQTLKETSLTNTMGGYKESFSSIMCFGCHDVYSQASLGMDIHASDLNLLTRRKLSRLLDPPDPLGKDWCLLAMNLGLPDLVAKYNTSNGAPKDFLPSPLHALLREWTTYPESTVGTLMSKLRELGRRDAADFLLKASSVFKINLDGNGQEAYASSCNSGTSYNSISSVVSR
Sequence of Ribosomal protein S6 kinase alpha-4 (Homo sapiens) (O75676 whole entry, looked up): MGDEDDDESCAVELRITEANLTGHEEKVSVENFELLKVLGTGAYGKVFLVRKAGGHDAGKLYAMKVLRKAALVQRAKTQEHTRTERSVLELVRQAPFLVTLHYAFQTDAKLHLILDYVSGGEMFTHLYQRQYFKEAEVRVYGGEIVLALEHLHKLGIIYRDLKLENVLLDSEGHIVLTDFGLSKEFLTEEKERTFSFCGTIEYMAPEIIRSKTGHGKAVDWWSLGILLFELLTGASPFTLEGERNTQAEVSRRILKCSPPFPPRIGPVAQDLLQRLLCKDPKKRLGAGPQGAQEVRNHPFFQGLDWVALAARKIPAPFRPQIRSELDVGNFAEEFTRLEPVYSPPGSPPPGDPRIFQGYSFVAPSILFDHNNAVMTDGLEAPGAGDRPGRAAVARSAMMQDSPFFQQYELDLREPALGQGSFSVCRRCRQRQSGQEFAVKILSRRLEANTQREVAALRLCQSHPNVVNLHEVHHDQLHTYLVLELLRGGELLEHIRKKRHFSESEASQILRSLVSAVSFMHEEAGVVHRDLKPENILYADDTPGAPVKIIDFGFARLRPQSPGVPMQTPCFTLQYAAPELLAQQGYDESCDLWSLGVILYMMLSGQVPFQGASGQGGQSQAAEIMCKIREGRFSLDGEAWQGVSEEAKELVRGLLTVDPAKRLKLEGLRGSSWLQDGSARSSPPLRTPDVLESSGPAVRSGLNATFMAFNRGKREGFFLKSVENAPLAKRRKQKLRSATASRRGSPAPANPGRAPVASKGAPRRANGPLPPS

As for `O=C(N[C@@H](C1CC1)C(F)(F)F)c1cc(-c2cnn3cc(-c4ccc(F)cc4)cnc23)cs1`, the fold change (FC) in assay [1] was 0.

Take `CNC(=O)c1ccccc1Oc1nc(Nc2cc(OC)c(OC)c(OC)c2)ncc1Br`: in assay [2], the inhibition was found to be 0%. Also, in assay [3], the fold change (FC) is 0.

`CC(C)[C@H](NC(=O)c1cc(-c2cnn3cc(-c4ccc(OCCN5CCCCC5)cc4)cnc23)cs1)C(F)(F)F`: the inhibition in assay [4] came out at 6%; in assay [5], 0%; in assay [6], 7%. Also, the fold change (FC) came out at 0.05 in assay [7] and 0 in assay [8].
